Measured values taken from paper PMC12278411 (Acta Pharmaceutica Sinica. B, 2025).

Tests used:
[1] = test system: APAP-induced ALI (650 mg/kg APAP); test: Survival period in APAP-induced acute liver injury; format: in vivo, C57BL/6 mice; conditions: APAP 650 mg/kg, 96 h observation
How it was run: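 Male C57BL/6 mice (24–25 g), fasted 16 h with free water, randomised 10 per group. APAP 650 mg/kg i.p., immediately followed by oral test compound (5, 10 or 20 mg/kg; reference groups NAC 30 mg/kg or a RIPK2 inhibitor 10 mg/kg). A second dose was given 12 h after induction. Saline controls included. Survival followed over 96 h.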

RIPK1 = target: T1, RIPK1 (Homo sapiens, UniProt Q13546); test: RIPK1 kinase assay; format: biochemical
T1 sequence (Q13546 1-671): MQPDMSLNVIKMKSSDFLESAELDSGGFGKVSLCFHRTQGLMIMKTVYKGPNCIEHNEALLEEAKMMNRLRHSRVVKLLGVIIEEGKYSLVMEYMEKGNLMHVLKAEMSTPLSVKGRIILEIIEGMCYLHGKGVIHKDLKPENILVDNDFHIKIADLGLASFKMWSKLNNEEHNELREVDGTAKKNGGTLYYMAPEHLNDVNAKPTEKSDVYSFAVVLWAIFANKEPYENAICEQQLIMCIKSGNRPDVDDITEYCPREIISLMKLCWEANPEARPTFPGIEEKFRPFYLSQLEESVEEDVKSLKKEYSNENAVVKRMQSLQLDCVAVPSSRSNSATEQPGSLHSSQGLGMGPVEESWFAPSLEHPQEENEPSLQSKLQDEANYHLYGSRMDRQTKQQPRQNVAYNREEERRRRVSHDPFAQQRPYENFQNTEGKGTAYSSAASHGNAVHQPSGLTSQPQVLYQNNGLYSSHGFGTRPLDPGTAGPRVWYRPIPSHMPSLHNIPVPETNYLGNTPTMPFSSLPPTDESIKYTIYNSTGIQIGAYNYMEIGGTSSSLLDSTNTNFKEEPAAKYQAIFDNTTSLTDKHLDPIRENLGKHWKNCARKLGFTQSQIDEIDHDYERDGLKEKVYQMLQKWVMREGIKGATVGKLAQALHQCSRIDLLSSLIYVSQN

RIPK2 (h) = RIPK2 (h) (Homo sapiens, UniProt O43353); test: RIPK2 kinase assay; format: biochemical
[2] = Metabolic stability assay in human liver microsome; format: in vitro ADME
[3] = Pharmacokinetic study in mice, i.v. and p.o.; format: in vivo; conditions: BALB/c, mouse, plasma, 10 mg/kg
[4] = Plasma exposure test, oral 10 mg/kg; format: in vivo; conditions: 10 mg/kg p.o., BALB/c mice
How it was run: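 Test compound in saline with 2.5% DMSO, given orally at 10 mg/kg to BALB/c mice (20–22 g), n = 3. Blood drawn at 0.5, 2 and 6 h after dosing, centrifuged to obtain plasma. Proteins precipitated with acetonitrile containing SAHA internal standard, centrifuged again; supernatant concentrations quantified by LC–MS/MS.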

Sequence of RIPK2 (h) (O43353 whole entry): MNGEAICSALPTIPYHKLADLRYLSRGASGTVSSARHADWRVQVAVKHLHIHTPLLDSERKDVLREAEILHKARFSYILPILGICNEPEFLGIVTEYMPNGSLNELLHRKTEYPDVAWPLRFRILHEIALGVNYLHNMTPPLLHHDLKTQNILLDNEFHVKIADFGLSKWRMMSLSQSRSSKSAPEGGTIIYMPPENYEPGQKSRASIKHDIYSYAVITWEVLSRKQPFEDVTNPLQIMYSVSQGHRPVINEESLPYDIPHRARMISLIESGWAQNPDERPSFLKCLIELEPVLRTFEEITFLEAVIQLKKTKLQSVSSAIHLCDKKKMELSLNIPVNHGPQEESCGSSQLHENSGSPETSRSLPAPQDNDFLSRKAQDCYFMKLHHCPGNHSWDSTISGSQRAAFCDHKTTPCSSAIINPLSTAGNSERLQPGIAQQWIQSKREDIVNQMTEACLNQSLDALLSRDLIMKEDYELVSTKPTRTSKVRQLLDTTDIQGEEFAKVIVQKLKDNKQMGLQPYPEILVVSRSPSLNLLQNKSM

Row | Structure (SMILES) | survival of mice [1] | RIPK1 Percentage%@1 μmol/L (RIPK1; active RIPK1 activity relative to control, 1 μmol/L) [%] | IC50 (RIPK2 (h)) [nM] | CL ([2]; human liver microsomes, 1 μmol/L) [mL/min/g·protein] | half-life at 1 μmol/L ([2]; human, pooled liver microsomes) [h] | IC50 (RIPK1) [nM] | AUC(0-t) ([3]; iv) [ng·h/mL] | Cmax ([3]; iv) [ng/mL] | Vd ([3]; iv) [L/kg] | clearance ([3]; iv) [mL/min/kg] | half-life ([3]; iv) [h] | AUC(0-t) ([3]; po) [ng·h/mL] | Cmax ([3]; po) [ng/mL] | bioavailability ([3]; po) [%] | half-life ([3]; po) [h] | Plasma concentration 0.5 h ([4]; 0.5 h) [ng/mL] | Plasma concentration 2 h ([4]; 2 h) [ng/mL] | Plasma concentration 6 h ([4]; 6 h) [ng/mL]
1 | CC(=O)N[C@@H](CS)C(=O)O [NAC, N-acetylcysteine] | only deferred the time of mortality | – | – | – | – | – | – | – | – | – | – | – | – | – | – | – | – | –
2 | Fc1cc2scnc2cc1Nc1ncnc2sc(C3=CCNCC3)cc12 [RP1, N-(6-fluorobenzo[d]thiazol-5-yl)-6-(1,2,3,6-tetrahydropyridin-4-yl)thieno[2,3-d]pyrimidin-4-amine] | – | 99 ± 2 | 9 | <12 | > 2 | – | – | – | – | – | – | – | – | – | – | – | – | –
3 | CC(C)(C)S(=O)(=O)c1cc2c(Nc3ccc4scnc4c3)ncnc2cc1OCCOP(=O)(O)O [GSK2983559, 2-((4-(benzo[d]thiazol-5-ylamino)-6-(tert-butylsulfonyl)quinazolin-7-yl)oxy)ethyl dihydrogen phosphate] | significantly prolong the survival | – | 7 | – | – | > 30000 | 3780 ± 255 | 5680 ± 521 | 9.46 ± 4.13 | 44.3 | 2.42 ± 0.86 | 3120 ± 1060 | 2620 ± 413 | 82.7 | 2.74 ± 0.25 | 1154 ± 125 | 145 ± 42 | 21 ± 11
